From ChEMBL document CHEMBL3108700, “Designing anti-inflammatory drugs from parasitic worms: a synthetic small molecule analogue of the Acanthocheilonema viteae product ES-62 prevents development of collagen-induced arthritis” (J Med Chem, 2013) come the findings set out here.

Test [1] concerns the target T1, Toll-like receptor 4 (Mus musculus) (UniProt Q9QUK6).
T1 sequence (whole entry): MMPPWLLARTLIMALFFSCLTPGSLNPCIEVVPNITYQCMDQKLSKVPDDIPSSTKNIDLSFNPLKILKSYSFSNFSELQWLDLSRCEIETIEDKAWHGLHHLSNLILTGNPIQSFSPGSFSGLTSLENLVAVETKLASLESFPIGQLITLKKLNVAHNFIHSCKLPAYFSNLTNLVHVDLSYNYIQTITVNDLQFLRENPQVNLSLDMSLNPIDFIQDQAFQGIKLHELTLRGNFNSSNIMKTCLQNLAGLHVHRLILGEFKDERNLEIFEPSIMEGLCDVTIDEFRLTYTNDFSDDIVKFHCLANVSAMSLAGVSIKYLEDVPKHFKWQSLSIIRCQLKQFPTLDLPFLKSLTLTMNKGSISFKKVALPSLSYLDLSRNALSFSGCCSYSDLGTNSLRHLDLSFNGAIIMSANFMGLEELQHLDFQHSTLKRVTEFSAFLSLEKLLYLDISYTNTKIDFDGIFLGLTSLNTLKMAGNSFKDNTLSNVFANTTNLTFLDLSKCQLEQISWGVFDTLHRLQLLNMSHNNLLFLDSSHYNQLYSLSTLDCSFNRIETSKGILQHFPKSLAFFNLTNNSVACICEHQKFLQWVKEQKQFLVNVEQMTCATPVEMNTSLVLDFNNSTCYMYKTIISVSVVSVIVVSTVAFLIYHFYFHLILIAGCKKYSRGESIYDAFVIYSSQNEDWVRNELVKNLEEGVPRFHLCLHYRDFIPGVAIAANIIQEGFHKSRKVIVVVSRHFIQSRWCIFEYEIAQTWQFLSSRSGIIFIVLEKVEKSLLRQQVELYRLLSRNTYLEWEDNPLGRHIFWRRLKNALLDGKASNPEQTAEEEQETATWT
The test is described as follows: Inhibition of TLR4 in BALB/c mouse BMDM assessed as downregulation of LPS-stimulated IL-12p40 level at 5 ug/ml preincubated for 18 hrs followed by LPS challenge measured after 24 hrs by ELISA relative to control. In a few lines: (§1)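 BALB/c male bone marrow macrophages were differentiated 7 days with L929 supernatant (≥99% CD11b+/F4/80+). Cells were plated at 2 × 10^5/well in triplicate, rested overnight, and given compounds at 5 μg/mL for 18 h. They were then stimulated with 100 ng/mL S. minnesota LPS, 10 ng/mL Pam3CSK4 (BLP) or 0.01 μM CpG for 24 h. Supernatant IL-12p40 and IL-6 were measured by ELISA (sensitivity 16 pg/mL).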

Test [2] has as its target T1, Toll-like receptor 4 (Mus musculus). Nature of the test: Inhibition of TLR4-mediated NFkappaB p65 activation in LPS-stimulated BALB/c mouse BMDM at 5 ug/ml preincubated for 18 hrs followed by LPS challenge measured after 1 hr by TransAM ELISA. In a few lines:
(§2)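 Bone marrow macrophages (4 × 10^6/well) had their medium changed after 24 h, were pretreated with compounds at 5 μg/mL for 18 h, then stimulated for 1 h with 100 ng/mL LPS, 10 ng/mL BLP or 1 μM CpG. Activated NFκB p65 in nuclear extracts was measured by TransAM ELISA in duplicate.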
(In general: ELISA stands for enzyme-linked immunosorbent assay.)

Test [3] concerns the target T2, TLR2/TLR6 (Mus musculus) (UniProt Q9QUN7+Q9EPW9). The test is described as follows: Inhibition of TLR2/6-mediated NFkappaB p65 activation in BLP-stimulated BALB/c mouse BMDM at 5 ug/ml preincubated for 18 hrs followed by BLP challenge measured after 1 hr by TransAM ELISA. It is filed as protein-complex assay. In a few lines:
as §2

Test [4] addresses T2, TLR2/TLR6 (Mus musculus). Nature of the test: Inhibition of TLR2/6 in BALB/c mouse BMDM assessed as downregulation of BLP-stimulated IL-12p40 level at 5 ug/ml preincubated for 18 hrs followed by BLP challenge measured after 24 hrs by ELISA relative to control. In kind it is protein-complex assay. The procedure, abridged:
as §1

The target in test [5] is T3, Toll-like receptor 9 (Mus musculus) (UniProt Q9EQU3).
T3 sequence (whole entry): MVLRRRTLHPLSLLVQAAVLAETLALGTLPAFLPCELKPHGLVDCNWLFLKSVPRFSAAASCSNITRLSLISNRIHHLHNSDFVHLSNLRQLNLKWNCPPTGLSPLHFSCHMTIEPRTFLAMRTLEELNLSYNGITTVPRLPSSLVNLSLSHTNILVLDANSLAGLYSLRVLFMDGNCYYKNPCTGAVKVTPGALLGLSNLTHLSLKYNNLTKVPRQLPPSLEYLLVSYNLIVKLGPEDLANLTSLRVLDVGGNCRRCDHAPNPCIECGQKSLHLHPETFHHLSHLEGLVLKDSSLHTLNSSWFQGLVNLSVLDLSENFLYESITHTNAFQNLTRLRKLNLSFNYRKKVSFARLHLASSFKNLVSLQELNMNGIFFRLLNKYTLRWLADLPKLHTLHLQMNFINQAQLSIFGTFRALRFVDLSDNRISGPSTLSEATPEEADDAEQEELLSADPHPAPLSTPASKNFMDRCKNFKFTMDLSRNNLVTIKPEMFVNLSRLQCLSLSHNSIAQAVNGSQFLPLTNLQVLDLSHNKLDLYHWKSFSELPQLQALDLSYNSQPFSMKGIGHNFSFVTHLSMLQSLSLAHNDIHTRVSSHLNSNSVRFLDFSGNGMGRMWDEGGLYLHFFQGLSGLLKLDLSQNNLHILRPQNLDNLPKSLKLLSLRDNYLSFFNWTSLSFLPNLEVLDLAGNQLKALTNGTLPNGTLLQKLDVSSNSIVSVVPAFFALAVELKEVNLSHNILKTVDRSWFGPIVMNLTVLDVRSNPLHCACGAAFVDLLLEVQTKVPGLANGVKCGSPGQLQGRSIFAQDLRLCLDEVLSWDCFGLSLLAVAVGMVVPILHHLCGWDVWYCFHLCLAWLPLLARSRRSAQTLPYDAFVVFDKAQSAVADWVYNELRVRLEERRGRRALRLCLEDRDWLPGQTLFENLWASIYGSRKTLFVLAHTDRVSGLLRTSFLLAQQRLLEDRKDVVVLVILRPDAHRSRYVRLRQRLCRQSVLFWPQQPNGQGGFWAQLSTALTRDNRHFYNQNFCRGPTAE
Nature of the test: Inhibition of TLR9 in BALB/c mouse BMDM assessed as downregulation of CpG-stimulated IL-6 level at 5 ug/ml preincubated for 18 hrs followed by CpG challenge measured after 24 hrs by ELISA relative to control. The procedure, abridged:
as §1

Test [6] concerns the target T3, Toll-like receptor 9 (Mus musculus). The test is described as follows: Inhibition of TLR9-mediated NFkappaB p65 activation in CpG-stimulated BALB/c mouse BMDM at 5 ug/ml preincubated for 18 hrs followed by CpG challenge measured after 1 hr by TransAM ELISA. The procedure, abridged: as §2
Test [7] concerns the target T2, TLR2/TLR6 (Mus musculus). Nature of the test: Inhibition of TLR2/6 in BALB/c mouse BMDM assessed as downregulation of BLP-stimulated IL-6 level at 5 ug/ml preincubated for 18 hrs followed by BLP challenge measured after 24 hrs by ELISA relative to control. It is filed as protein-complex assay. In a few lines: as §1
Test [8] concerns the target T1, Toll-like receptor 4 (Mus musculus). The test is described as follows: Inhibition of TLR4 in BALB/c mouse BMDM assessed as downregulation of LPS-stimulated IL-6 level at 5 ug/ml preincubated for 18 hrs followed by LPS challenge measured after 24 hrs by ELISA relative to control. In a few lines:
as §1

Test [9] addresses T3, Toll-like receptor 9 (Mus musculus). The test is described as follows: Inhibition of TLR9 in BALB/c mouse BMDM assessed as downregulation of CpG-stimulated IL-12p40 level at 5 ug/ml preincubated for 18 hrs followed by CpG challenge measured after 24 hrs by ELISA relative to control. In a few lines:
as §1

Molecules are shown by their SMILES. Activity calls are given as the source filed them.

Regarding `CN(C)CCS(=O)(=O)NCc1ccc([N+](=O)[O-])cc1`, the inhibition result (in test [1]; in test [2]; at TLR2/TLR6 (Mus musculus) [3]; in test [6]) was “inactive” throughout. For the same compound, the inhibition entry (at TLR2/TLR6 (Mus musculus) [4]; in [5]; at TLR2/TLR6 (Mus musculus) [7]; in [8]; in [9]) was “Active” throughout.
